What was measured:
[1] = target: Sigma-1 receptor (Homo sapiens, Jurkat); experiment: Displacement of [3H](+)-pentazocine from sigma 1 receptor in human Jurkat cells by scintillation counting
[2] = Displacement of [3H]DTG […] from sigma 2 receptor in rat cerebral cortex after 120 mins; type: tissue-based
Method in brief: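 Rat cerebral cortex membranes incubated with […] (5 nM) plus (+)-pentazocine (300 nM) to mask σ1 sites, with a concentration range of test compound, 2 h at 22 °C in 5 mM Tris/HCl pH 7.4. […] Bound ligand was collected by GF/B filtration, washed with ice-cold saline and counted by liquid scintillation.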

SMILES | IC50 [1] | IC50 [2]
CN(CCCN1C(=O)[C@H]2Cc3ccccc3C[C@H]2C1=O)Cc1ccccc1 | 57 nM | –
CN(CCCN1C(=O)c2cccnc2C1=O)Cc1ccccc1 | > 200 nM | –
CN(CCCn1c(=O)[nH]c2ccc(Cl)cc2c1=O)Cc1ccccc1 | > 200 nM | –
CN(CCCN1C(=O)c2ccncc2C1=O)Cc1ccccc1 | > 200 nM | –
CN(CCCN1C(=O)C2Cc3ccccc3CN2C1=S)Cc1ccccc1 (centres undefined) | 4.5 nM | –
CN(CCCn1c(=O)[nH]c2ccc(I)cc2c1=O)Cc1ccccc1 | 103 nM | –
CN(CCCn1c(=O)[nH]c2ccccc2c1=O)Cc1ccccc1 | 116 nM | –
CN(CCCN1C(=O)[C@H](Cc2ccccc2)N(C)C1=O)Cc1ccccc1 | > 200 nM | –
CN(CCCN1C(=O)[C@@H]2Cc3ccccc3CN2C1=O)Cc1ccccc1 | – | > 500 nM
